Rows were chosen to be rich in hits. Some 4.1% of all compounds tested hit in one or more screens of this group.
hERG rescue: hERG rescue from dofetilide block, primary screen, cell-based, CHO-hERG, FluxOR thallium flux, dofetilide IC70. activation (rescue from dofetilide block), less the hit threshold, % at 10 µM. 310,000 tested, 0.51% active. Voltage-gated inwardly rectifying potassium channel KCNH2 (Homo sapiens), Q12809. AID 1511, 2009. dofetilide IC70 present;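 active = activation above the mean of controls blocked by dofetilide plus 5 SD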;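 also: thallium influx through hERG after potassium depolarization seen as dye fluorescence rise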
Cl transport mod: KCC2 cotransporter modulators, thallium flux, primary screen, cell-based, HEK293 KCC2, FluoZin-2 fluorescence, MLSMR | Solute carrier family 12 member 5 (Homo sapiens), Q9H2X9 | KCC2 cells, thallium flux FluoZin-2 fluorescence | AID 1456, 2008 | 190,000 tested, 2.2% active | B-score of Tl+ flux slope (higher = more flux/activation; lower = inhibition) at 10 µM;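 active = thallium flux slope and its plate-corrected score both differing from the plate sample mean at a set confidence after two filtering rounds, in either direction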;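 also: slope of fluorescence scaled to starting intensity during 10 to 20 s after thallium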
KCNQ1 act: potentiators or activators of KCNQ1 channel, primary screen, cell-based, thallium flux, high-throughput. CHO-K1 KCNQ1, thallium flux FluxOR fluorescence; stronger effect = higher value. B-score at 10 µM. 310,000 tested, 0.35% active. AID 2648, 2010;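 active = fluorescence ratio B-score, a plate-corrected score, at least three library SD, with initial intensity B-score within 5 SD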
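System: CHO-K1 cells stably expressing KCNQ1 / Medium: assay buffer for compound exposure, DMSO matched across wells / Reagent: thallium- and potassium-containing depolarizing buffer / Compound: one concentration, matched DMSO / Incubation: 20 min compound pretreatment at room temperature / Measured by: kinetic FluxOR fluorescence, 10 s baseline plus 110 s post-stimulus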
KCNQ1 block: inhibitors of human KCNQ1 channel, primary screen, cell-based, thallium flux, high-throughput | Potassium voltage-gated channel subfamily KQT member 1 (Homo sapiens), P51787 | CHO-K1 KCNQ1, FluxOR thallium flux fluorescence; stronger effect = higher value | B-score at 10 µM | 310,000 tested, 1.3% active;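 active = compounds whose thallium flux B-score, printed positive for inhibition, exceeds three library SD while starting fluorescence stays within three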;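 also: channel opened by potassium depolarization with thallium stimulus after 20 min compound exposure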
KCNK9 inh: KCNK9 potassium channel inhibitors, primary screen, HEK293 cells, thallium flux. Potassium channel subfamily K member 9 (Homo sapiens), Q9NPC2. FluxOR thallium flux fluorescence; stronger effect = lower value. B-score at 10 µM. 310,000 tested, 1.2% active. AID 488922, 2010;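 active = ratio B-score over 3 SD below the library mean, with starting fluorescence within 5 SD of its mean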;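 also: negative B-score means less thallium flux so channel inhibition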
Target sequence (Q9NPC2 whole entry, looked up): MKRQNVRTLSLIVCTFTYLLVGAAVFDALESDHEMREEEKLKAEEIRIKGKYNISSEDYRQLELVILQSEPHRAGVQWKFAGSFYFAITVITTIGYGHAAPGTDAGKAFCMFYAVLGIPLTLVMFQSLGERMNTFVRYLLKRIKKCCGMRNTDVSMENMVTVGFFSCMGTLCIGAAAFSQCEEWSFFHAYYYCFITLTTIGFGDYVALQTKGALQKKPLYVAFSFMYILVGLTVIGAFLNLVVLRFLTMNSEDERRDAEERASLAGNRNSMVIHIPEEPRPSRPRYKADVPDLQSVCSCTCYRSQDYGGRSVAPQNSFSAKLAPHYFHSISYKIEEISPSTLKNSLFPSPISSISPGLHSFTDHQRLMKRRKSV
KCNK3 inh: human KCNK3 channel inhibitors, primary screen, CHO cells, FluxOR thallium flux, B-score; FluxOR fluorescence; stronger effect = lower value; 340,000 tested, 0.84% active; Potassium channel subfamily K member 3 (Homo sapiens), O14649; AID 602410, 2012; B-score at 10 µM;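 active = B-score under library mean minus 4 SD, starting fluorescence ratio at most library mean plus 5 SD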;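 also: more negative B-score means stronger inhibition of thallium flux through KCNK3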
* hit, by the source's call.

Screening CC1CCCCN1C(=O)CCC(=O)Nc1nnc(C2CCCCC2)s1 (stereo not given) returned hERG rescue -6.4, KCNQ1 act inactive, KCNQ1 block inactive, KCNK9 inh -6.89* and KCNK3 inh inactive.
COc1cccc(C(=O)NNC(=O)C(=O)Nc2cccc3ccccc23)c1 was read as hERG rescue 42.5*, KCNQ1 act 36*, KCNQ1 block inactive, KCNK9 inh inactive and KCNK3 inh inactive.
Screening COc1ccc(CNC(=S)N/N=C(\C)c2ccc(OC)cc2)cc1 returned hERG rescue -9.5, Cl transport mod 1.98, KCNQ1 act inactive, KCNQ1 block inactive, KCNK9 inh inactive and KCNK3 inh inactive.
For C#CCN(C[C@@H](CC(C)C)NC(=O)OC(C)(C)C)S(=O)(=O)c1ccc(Br)cc1F the results were KCNK3 inh inactive.
Clc1ccc(OCc2nc(-c3ccc(Br)o3)no2)cc1 was read as hERG rescue -5.2, Cl transport mod 1.24, KCNQ1 act inactive, KCNQ1 block inactive, KCNK9 inh inactive and KCNK3 inh inactive.
`Cc1cc(C)cc(NC(=O)C2CCN(C(=O)c3cccs3)CC2)c1` gave hERG rescue -7.4, KCNQ1 act inactive, KCNQ1 block inactive, KCNK9 inh inactive and KCNK3 inh inactive.
Screening O=C(Oc1c(Cl)cc(Cl)c2cccnc12)c1cccc([N+](=O)[O-])c1 returned hERG rescue -1.9, Cl transport mod 51*, KCNQ1 act inactive, KCNQ1 block inactive, KCNK9 inh inactive and KCNK3 inh inactive.
`NS(=O)(=O)c1cccc(NC(=O)COC(=O)CCC(=O)c2cccs2)c1` gave KCNK3 inh inactive.
Screening Cc1ccc(C2C(C#N)=C(N)OC3=C2C(=O)CC(C)(C)C3)s1 (stereo not given) returned hERG rescue -1.9, Cl transport mod -0.0743, KCNQ1 act 9*, KCNQ1 block inactive, KCNK9 inh inactive and KCNK3 inh inactive.
`Cc1ccsc1/C=N/Nc1ncc(Cl)cc1Cl` gave hERG rescue -9.0, Cl transport mod -1.02, KCNQ1 act inactive, KCNQ1 block 6*, KCNK9 inh inactive and KCNK3 inh inactive.
`CCOC(=O)c1[nH]c(=O)[nH]c1COC(=O)c1cc2ccccc2o1` gave hERG rescue 6.2*, Cl transport mod 0.0682, KCNQ1 act inactive, KCNQ1 block inactive, KCNK9 inh inactive and KCNK3 inh inactive.
For CC(C)(CO)CNC(=O)c1ccc(OC2CCN(C(=O)C3CC3)CC2)cc1 the results were hERG rescue -11.0, Cl transport mod 0.0827, KCNQ1 act inactive, KCNQ1 block inactive, KCNK9 inh inactive and KCNK3 inh inactive.
`Cc1ccc2nc(SCCCCOc3ccccc3)[nH]c2c1` gave hERG rescue -2.4, Cl transport mod -0.468, KCNQ1 act inactive, KCNQ1 block inactive, KCNK9 inh inactive and KCNK3 inh -9.92*.
Screening CCn1c(=S)[nH]c2c(c1=O)C(C)(C)Cc1ccccc1-2 returned hERG rescue 45.4*, Cl transport mod 151*, KCNQ1 act 17*, KCNQ1 block inactive, KCNK9 inh inactive and KCNK3 inh inactive.
`N#Cc1ccc(-c2nnnn2-c2ccc3c(c2)OCO3)cc1` gave hERG rescue 4.8*, Cl transport mod 0.0152, KCNQ1 act inactive, KCNQ1 block inactive, KCNK9 inh inactive and KCNK3 inh inactive.
Screening Clc1cccc(Cl)c1CSc1cc2c(nn1)-c1ccccc1CC2 returned hERG rescue -20.6, KCNQ1 act inactive, KCNQ1 block inactive, KCNK9 inh inactive and KCNK3 inh inactive.
Screening COc1ccccc1CNS(=O)(=O)CCNCCc1ccccc1 returned KCNK3 inh inactive.
`c1cncc(CNc2nc(-c3cccnc3)nc3ccccc23)c1` gave hERG rescue -13.9, KCNQ1 act inactive, KCNQ1 block inactive, KCNK9 inh inactive and KCNK3 inh inactive.
CCCCNC(=S)Nc1ccc(Cl)cc1 was read as hERG rescue -15.4, Cl transport mod -0.0196, KCNQ1 act inactive, KCNQ1 block inactive, KCNK9 inh inactive and KCNK3 inh inactive.
For CCCSC1=C(C#N)C2(CCCCC2)C(C#N)=C(N)N1 the results were hERG rescue -30.1, Cl transport mod -1.72, KCNQ1 act inactive, KCNQ1 block 8*, KCNK9 inh inactive and KCNK3 inh inactive.
`O=CNc1ccc2c3c(cccc13)-c1ccccc1-2` gave KCNK3 inh inactive.
`Cc1c(C(=O)Nc2ccccc2N2CCN(C)CC2)oc2ccc(F)cc12` gave KCNK3 inh inactive.
For Cc1c(C(=O)NC(=S)Nc2ccccc2N2CCCC2)cccc1[N+](=O)[O-] the results were hERG rescue 3.3, Cl transport mod 12.9*, KCNQ1 act inactive, KCNQ1 block inactive, KCNK9 inh inactive and KCNK3 inh inactive.
Screening COCCOC(=O)C1=C(N)OC2=C(C(=O)CC(C)(C)C2)C1c1cccnc1 (stereo not given) returned hERG rescue 5.2*, KCNQ1 act inactive, KCNQ1 block inactive, KCNK9 inh inactive and KCNK3 inh inactive.
For O=C(Nc1nc(=S)ss1)c1ccc(Cl)cc1Cl the results were hERG rescue 40.9*, Cl transport mod 4.98*, KCNQ1 act 15*, KCNQ1 block inactive, KCNK9 inh inactive and KCNK3 inh inactive.
For Cc1ccnc(Nc2nc(-c3ccc(O)cc3)cs2)c1 the results were hERG rescue -1.6, KCNQ1 act inactive, KCNQ1 block inactive, KCNK9 inh -6.68* and KCNK3 inh inactive.
CCC(C)Nc1nc(OCC(F)(F)F)nc(OCC(F)(F)F)n1 (stereo not given) was read as hERG rescue -7.0, Cl transport mod -1.57, KCNQ1 act inactive, KCNQ1 block inactive, KCNK9 inh inactive and KCNK3 inh inactive.
`COc1ccc(-c2c[n+]3c(n2-c2ccc(C)cc2)CCCCC3)cc1` gave hERG rescue -21.6, Cl transport mod 1.11, KCNQ1 act inactive, KCNQ1 block 9*, KCNK9 inh inactive and KCNK3 inh inactive.

Source: PubChem BioAssay (several laboratories)
